Source: ChEMBL document CHEMBL4627249, “New modification strategy of matrine as Hsp90 inhibitors based on its specific L conformation for cancer treatment” (Bioorg Med Chem, 2020)
The source made the active and inactive calls. The calls are words filed in the database; no cut-off is given here.

Assays:
HepG2 = experiment: Antiproliferative activity against human HepG2 cells assessed as reduction in cell viability after 48 hrs by MTT assay; type: functional, cell-based; conditions: HepG2, 48 h
Summary of the method: (§1)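 HepG2 or HeLa cells in DMEM with 10% FBS and 1% penicillin-streptomycin were preincubated 24 h (37 °C, 5% CO2). They were then exposed for 48 h to 1, 5, 10, 20, 50 and 100 µM, diluted in medium from DMSO stocks. MTT (5 mg/mL, 20 µL) was added for 4 h, formazan dissolved in DMSO, and A490 read. Each concentration was run in triplicate. IC50 is the mean from dose-response curves of at least three independent experiments; cisplatin was the positive control.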

[1] = target: T1, Heat shock protein HSP90 (Homo sapiens) (UniProt P07900+P08238)
HeLa [2] = experiment: Antiproliferative activity against human HeLa cells assessed as reduction in cell viability after 48 hrs by MTT assay; type: functional, cell-based; summary of the method: as §1
MDA-MB-231 = experiment: Antiproliferative activity against human MDA-MB-231 cells assessed as reduction in cell viability after 48 hrs by MTT assay; type: functional, cell-based; conditions: MDA-MB-231, 48 h
HeLa [3] = experiment: Cell cycle arrest in human HeLa cells assessed as accumulation of cells at S phase after 48 hrs by RNase/PI-staining based flow cytometric analysis; type: functional
HeLa [4] = experiment: Induction of apoptosis in human HeLa cells assessed as late apoptotic cells at 5 uM after 48 hrs by Annexin V/propidium iodide staining based assay (reference value: 1.75 %); type: functional
Summary of the method: (§2)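 HeLa cells were seeded at 2 × 10^5 per well in six-well plates and left overnight. They were then treated with 5, 10 or 20 µM for 48 h. Annexin V-FITC/PI staining was done with a commercial kit per its instructions. Early and late apoptotic fractions are given as cumulative percentages relative to untreated control.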

HeLa [5] = experiment: Cell cycle arrest in human HeLa cells assessed as accumulation of cells at S phase at 10 uM after 48 hrs by RNase/PI-staining based flow cytometric analysis (reference value: 17.24 %); type: functional
HeLa [6] = experiment: Induction of apoptosis in human HeLa cells assessed as late apoptotic cells at 20 uM after 48 hrs by Annexin V/propidium iodide staining based assay (reference value: 1.75 %); type: functional; summary of the method: as §2
HeLa [7] = experiment: Induction of apoptosis in human HeLa cells assessed as early apoptotic cells at 5 uM after 48 hrs by Annexin V/propidium iodide staining based assay (reference value: 3.22 %); type: functional; summary of the method: as §2
HeLa [8] = experiment: Induction of apoptosis in human HeLa cells assessed as decrease in protected caspase 3 protein expression after 48 hrs by Western blot analysis; type: functional, cell-based
Summary of the method: (§3)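 HeLa cells were treated 48 h with 12.5, 25 or 50 µM, or with DMSO vehicle. Cells were lysed 30 min in RIPA buffer with protease inhibitor cocktail and spun at 12,000 rpm for 15 min at 4 °C. Proteins were run on 6-15% SDS-PAGE and moved to nitrocellulose. Membranes were blocked in 5% non-fat milk in TBS, probed with primary and secondary antibodies, and imaged by chemiluminescence.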

HeLa [9] = experiment: Induction of apoptosis in human HeLa cells assessed as decrease in Bcl-2 protein expression after 48 hrs by Western blot analysis; type: functional, cell-based; summary of the method: as §3
HeLa [10] = experiment: Cell cycle arrest in human HeLa cells assessed as accumulation of cells at G2/M phase at 20 uM after 48 hrs by RNase/PI-staining based flow cytometric analysis (reference value: 11.69 %); type: functional
HeLa [11] = experiment: Induction of apoptosis in human HeLa cells assessed as late apoptotic cells at 10 uM after 48 hrs by Annexin V/propidium iodide staining based assay (reference value: 1.75 %); type: functional; summary of the method: as §2
HeLa [12] = experiment: Cell cycle arrest in human HeLa cells assessed as accumulation of cells at G2/M phase at 10 uM after 48 hrs by RNase/PI-staining based flow cytometric analysis (reference value: 11.69 %); type: functional
HeLa [13] = experiment: Induction of apoptosis in human HeLa cells assessed as increase in cleaved caspase 3 protein expression after 48 hrs by Western blot analysis; type: functional, cell-based; summary of the method: as §3
HeLa [14] = experiment: Cell cycle arrest in human HeLa cells assessed as accumulation of cells at G2/M phase at 5 uM after 48 hrs by RNase/PI-staining based flow cytometric analysis (reference value: 11.69 %); type: functional
[15] = target: T1, Heat shock protein HSP90 (Homo sapiens); experiment: Inhibition of Hsp90 in human Hela cells assessed as down regulation of Hsp90 protein expression at 12.5 uM to 50 uM after 48 hrs by Western blot analysis; type: cell-based; summary of the method: as §3
HeLa [16] = experiment: Cell cycle arrest in human HeLa cells assessed as accumulation of cells at S phase at 5 uM after 48 hrs by RNase/PI-staining based flow cytometric analysis (reference value: 17.24 %); type: functional
HeLa [17] = experiment: Induction of apoptosis in human HeLa cells assessed as viable cells at 10 uM after 48 hrs by Annexin V/propidium iodide staining based assay (reference value: 95.03 %); type: functional; conditions: read-out: Activity; summary of the method: as §2
HeLa [18] = experiment: Induction of apoptosis in human HeLa cells assessed as increase in ratio of Bax to Bcl-2 protein expression 12.5 to 50 uM after 48 hrs by Western blot analysis; type: functional, cell-based; summary of the method: as §3
HeLa [19] = experiment: Cell cycle arrest in human HeLa cells assessed as accumulation of cells at G0/G1 phase at 10 uM after 48 hrs by RNase/PI-staining based flow cytometric analysis analysis (reference value: 71.07 %); type: functional
HeLa [20] = experiment: Induction of apoptosis in human HeLa cells assessed as early apoptotic cells at 10 uM after 48 hrs by Annexin V/propidium iodide staining based assay (reference value: 3.22 %); type: functional; summary of the method: as §2
HeLa [21] = experiment: Induction of apoptosis in human HeLa cells assessed as necrotic cells at 10 uM after 48 hrs by Annexin V/propidium iodide staining based assay (reference value: 0 %); type: functional; summary of the method: as §2
HeLa [22] = experiment: Induction of apoptosis in human HeLa cells assessed as viable cells at 20 uM after 48 hrs by Annexin V/propidium iodide staining based assay (reference value: 95.03 %); type: functional; conditions: read-out: Activity; summary of the method: as §2
HeLa [23] = experiment: Induction of apoptosis in human HeLa cells assessed as increase in Bax protein expression after 48 hrs by Western blot analysis; type: functional, cell-based; summary of the method: as §3
HeLa [24] = experiment: Cell cycle arrest in human HeLa cells assessed as accumulation of cells at S phase at 20 uM after 48 hrs by RNase/PI-staining based flow cytometric analysis (reference value: 17.24 %); type: functional
HeLa [25] = experiment: Cell cycle arrest in human HeLa cells assessed as accumulation of cells at G0/G1 phase at 20 uM after 48 hrs by RNase/PI-staining based flow cytometric analysis (reference value: 71.07 %); type: functional
HeLa [26] = experiment: Induction of apoptosis in human HeLa cells assessed as viable cells at 5 uM after 48 hrs by Annexin V/propidium iodide staining based assay (reference value: 95.03 %); type: functional; conditions: read-out: Activity; summary of the method: as §2
HeLa [27] = experiment: Induction of apoptosis in human HeLa cells assessed as early apoptotic cells at 20 uM after 48 hrs by Annexin V/propidium iodide staining based assay (reference value: 3.22 %); type: functional; summary of the method: as §2
HeLa [28] = experiment: Cell cycle arrest in human HeLa cells assessed as accumulation of cells at G0/G1 phase at 5 uM after 48 hrs by RNase/PI-staining based flow cytometric analysis (reference value: 71.07 %); type: functional
HeLa [29] = experiment: Induction of apoptosis in human HeLa cells assessed as necrotic cells at 20 uM after 48 hrs by Annexin V/propidium iodide staining based assay (reference value: 0 %); type: functional; summary of the method: as §2
HeLa [30] = experiment: Induction of apoptosis in human HeLa cells assessed as accumulation of […] cells at 5 uM after 48 hrs by Annexin V/propidium iodide staining based assay (reference value: 0 %); type: functional; summary of the method: as §2

Compound `Nc1c2c(nc3ccc([N+](=O)[O-])cc13)N1C[C@@H]3CCCN4CCC[C@@H]([C@H]34)[C@H]1CC2` has an IC50 (HepG2) of 35.1 µM, a ΔTm [1] of -0.24 °C and an IC50 (HeLa [2]) of 69.2 µM. It also gave an IC50 (MDA-MB-231) of 24.4 µM.
`Nc1c2c(nc3ccc(C(F)(F)F)cc13)N1C[C@@H]3CCCN4CCC[C@@H]([C@H]34)[C@H]1CC2` was tested, and the Activity (HeLa [3]) was “Dose-dependent effect”, the Activity (HeLa [4]) was 8.79% and the Activity (HeLa [5]) was 26.67%. The Activity (HeLa [6]) was 21.17%, the Activity (HeLa [7]) was 17.51% and the IC50 (HepG2) was 16.1 µM. The Activity (HeLa [8]) was “Dose-dependent effect”, the Activity (HeLa [9]) was “Dose-dependent effect” and the Activity (HeLa [10]) was 2.93%. For the same compound, the Activity (HeLa [11]) was 17.3%, the Activity (HeLa [12]) was 10.86% and the Activity (HeLa [13]) was “Dose-dependent effect”. For the same compound, the Activity (HeLa [14]) was 12.83%, the inhibition [15] was “Active” and the ΔTm [1] was 10.9 °C. The Activity (HeLa [16]) was 21.64%, the viability at 10 µM (HeLa [17]) was 50.1% and the Activity (HeLa [18]) was “Active”. The Activity (HeLa [19]) was 62.47%, the Activity (HeLa [20]) was 28.57% and the Activity (HeLa [21]) was 4.06%. The viability at 20 µM (HeLa [22]) was 38.1%, the Activity (HeLa [23]) was “Dose-dependent effect” and the Activity (HeLa [24]) was 40.12%. The Activity (HeLa [25]) was 56.95%, the IC50 (HeLa [2]) was 19.6 µM and the viability at 5 µM (HeLa [26]) was 72%. It also gave an Activity (HeLa [27]) of 38.07%, an Activity (HeLa [28]) of 65.53% and an IC50 (MDA-MB-231) of 22.1 µM. The Activity (HeLa [29]) was 2.62% and the Activity (HeLa [30]) was 8.79%.
In the case of `c1ccc(/N=C2\CCC[C@@H]3[C@H]4CCCN5CCC[C@@H](CN23)[C@@H]45)cc1`, the IC50 (HepG2) is reported as > 100 µM, the ΔTm [1] is reported as -0.57 °C and the IC50 (HeLa [2]) is reported as > 100 µM. The IC50 (MDA-MB-231) was > 100 µM.
`CCOc1ccc(/N=C2\CCC[C@@H]3[C@H]4CCCN5CCC[C@@H](CN23)[C@@H]45)cc1` was tested, and the IC50 (HepG2) was 97.5 µM, the ΔTm [1] was 0 °C and the IC50 (HeLa [2]) was > 100 µM. For the same compound, the IC50 (MDA-MB-231) was > 100 µM.
For `O=C1CCCC[C@@H]2[C@H]3CCCN4CCC[C@@H](CN12)[C@@H]34`, the IC50 (HepG2) was > 100 µM, the IC50 (HeLa [2]) was > 100 µM and the IC50 (MDA-MB-231) was > 100 µM.
`Nc1c2c(nc3ccc(Cl)cc13)N1C[C@@H]3CCCN4CCC[C@@H]([C@H]34)[C@H]1CC2` gave an IC50 (HepG2) of 6.4 µM, a ΔTm [1] of -6.58 °C and an IC50 (HeLa [2]) of 8.9 µM. It also gave an IC50 (MDA-MB-231) of 14.3 µM.
In the case of `O=C1CCC[C@@H]2[C@H]3CCCN4CCC[C@@H](CN12)[C@@H]34` [MATRINE], the IC50 (HepG2) is reported as 4510 µM, the ΔTm [1] is reported as 0.04 °C and the IC50 (HeLa [2]) is reported as 4330 µM. It also gave an IC50 (MDA-MB-231) of 5370 µM.
`CC(C)c1ccc(/N=C2\CCC[C@@H]3[C@H]4CCCN5CCC[C@@H](CN23)[C@@H]45)cc1` showed an IC50 (HepG2) of 96.6 µM, a ΔTm [1] of -1.24 °C and an IC50 (HeLa [2]) of 93.3 µM. The IC50 (MDA-MB-231) was 77.5 µM.
In the case of `N#Cc1ccccc1/N=C1\CCC[C@@H]2[C@H]3CCCN4CCC[C@@H](CN12)[C@@H]34`, the IC50 (HepG2) is reported as > 100 µM, the ΔTm [1] is reported as -1.44 °C and the IC50 (HeLa [2]) is reported as > 100 µM. The IC50 (MDA-MB-231) was > 100 µM.
